Key:
NCI-H522 = experiment: Anticancer activity against human NCI-H522 cells assessed as cell growth promotion at 10^-5 M after 48 hrs by SRB assay relative to control; format: functional
U-251 = experiment: Anticancer activity against human U251 cells assessed as cell growth promotion at 10^-5 M after 48 hrs by SRB assay relative to control; format: functional
SK-MEL-2 = experiment: Anticancer activity against human SK-MEL-2 cells assessed as cell growth promotion at 10^-5 M after 48 hrs by SRB assay relative to control; format: functional
SNB-75 = experiment: Anticancer activity against human SNB75 cells assessed as cell growth promotion at 10^-5 M after 48 hrs by SRB assay relative to control; format: functional
K562 = experiment: Cytotoxicity against human K562 cells after 48 hrs by SRB assay; format: cell-based; conditions: k562, 48 h
How it was run: (§1)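 NCI-60 five-dose screen in RPMI 1640 with 5% FBS and 2 mM L-glutamine; 5000–40,000 cells/well, 24 h pre-incubation. DMSO stocks diluted to 0.01, 0.1, 1, 10 and 100 μM final; 48 h at 37 °C, 5% CO2. Fixed with TCA (10% final adherent, 16% suspension), stained with 0.4% SRB, A515. GI50, TGI and LC50 taken from time-zero, control and test absorbances.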

DU-145 = experiment: Growth inhibition of human DU145 cells after 48 hrs by SRB assay; format: functional; conditions: DU-145, 48 h
How it was run: (§2)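 NCI 60-panel five-dose assay at 0.01, 0.1, 1, 10 and 100 μM. Cells in RPMI 1640 with 5% FBS and 2 mM L-glutamine, preincubated 24 h, with time-zero plates TCA-fixed. Drug exposure 48 h at 37 °C. Read by SRB staining at 515 nm. GI50 is the concentration where [(Ti−Tz)/(C−Tz)]×100 = 50, taken from log concentration versus % growth curves.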

[1] = Anticancer activity against human […] cells assessed as cell growth promotion at 10^-5 M after 48 hrs by SRB assay relative to control; format: functional
HCT-15 [2] = experiment: Anticancer activity against human HCT15 cells assessed as cell growth promotion at 10^-5 M after 48 hrs by SRB assay relative to control; format: functional
MDA-MB-435 = experiment: Anticancer activity against human MDA-MB-435 cells assessed as cell growth promotion at 10^-5 M after 48 hrs by SRB assay relative to control; format: functional
NCI-H322M = experiment: Growth inhibition of human NCI-H322M cells after 48 hrs by SRB assay; format: functional; how it was run: as §2
[3] = Growth inhibition of human Hs 578T cells after 48 hrs by SRB assay; format: functional; how it was run: as §2
UO-31 = experiment: Anticancer activity against human UO31 cells assessed as cell growth promotion at 10^-5 M after 48 hrs by SRB assay relative to control; format: functional
LOX IMVI = experiment: Growth inhibition of human LOXIMVI cells after 48 hrs by SRB assay; format: functional; how it was run: as §2
UACC-257 = experiment: Anticancer activity against human UACC257 cells assessed as cell growth promotion at 10^-5 M after 48 hrs by SRB assay relative to control; format: functional
NCI-H226 [4] = experiment: Anticancer activity against human NCI-H226 cells assessed as cell growth promotion at 10^-5 M after 48 hrs by SRB assay relative to control; format: functional
A549 = experiment: Cytotoxicity against human A549 cells after 48 hrs by SRB assay; format: cell-based; conditions: a549, 48 h; how it was run: as §1
CCRF-CEM [5] = experiment: Anticancer activity against human CCRF-CEM cells assessed as cell growth promotion at 10^-5 M after 48 hrs by SRB assay relative to control; format: functional
NCI-H226 [6] = experiment: Growth inhibition of human NCI-H226 cells after 48 hrs by SRB assay; format: functional; conditions: NCI-H226, 48 h; how it was run: as §2
786-0 = experiment: Growth inhibition of human 786-0 cells after 48 hrs by SRB assay; format: functional; conditions: 786-0, 48 h; how it was run: as §2
M14 [7] = experiment: Growth inhibition of human M14 cells after 48 hrs by SRB assay; format: functional; conditions: M14, 48 h; how it was run: as §2
CCRF-CEM [8] = experiment: Cytotoxicity against human CCRF-CEM cells after 48 hrs by SRB assay; format: cell-based; how it was run: as §1
SR = experiment: Anticancer activity against human SR cells assessed as cell growth promotion at 10^-5 M after 48 hrs by SRB assay relative to control; format: functional
HCC 2998 = experiment: Growth inhibition of human HCC2998 cells after 48 hrs by SRB assay; format: functional; conditions: HCC 2998, 48 h; how it was run: as §2
SNB-19 = experiment: Anticancer activity against human SNB19 cells assessed as cell growth promotion at 10^-5 M after 48 hrs by SRB assay relative to control; format: functional
M14 [9] = experiment: Anticancer activity against human M14 cells assessed as cell growth promotion at 10^-5 M after 48 hrs by SRB assay relative to control; format: functional
MDA-MB-231 = experiment: Growth inhibition of human MDA-MB-231 cells after 48 hrs by SRB assay; format: functional; conditions: MDA-MB-231, 48 h; how it was run: as §2
OVCAR-4 = experiment: Anticancer activity against human OVCAR4 cells assessed as cell growth promotion at 10^-5 M after 48 hrs by SRB assay relative to control; format: functional
HT-29 = experiment: Anticancer activity against human HT-29 cells assessed as cell growth promotion at 10^-5 M after 48 hrs by SRB assay relative to control; format: functional
SN12C = experiment: Anticancer activity against human SN12C cells assessed as cell growth promotion at 10^-5 M after 48 hrs by SRB assay relative to control; format: functional
IGROV-1 = experiment: Cytotoxicity against human IGROV1 cells after 48 hrs by SRB assay; format: cell-based; conditions: igrov-1, 48 h; how it was run: as §1
Malme-3M = experiment: Cytotoxicity against human MALME-3M cells after 48 hrs by SRB assay; format: cell-based; how it was run: as §1
CAKI-1 = experiment: Anticancer activity against human Caki1 cells assessed as cell growth promotion at 10^-5 M after 48 hrs by SRB assay relative to control; format: functional
RXF 393 = experiment: Anticancer activity against human RXF393 cells assessed as cell growth promotion at 10^-5 M after 48 hrs by SRB assay relative to control; format: functional
ACHN = experiment: Anticancer activity against human ACHN cells assessed as cell growth promotion at 10^-5 M after 48 hrs by SRB assay relative to control; format: functional
SF-295 = experiment: Cytotoxicity against human SF295 cells after 48 hrs by SRB assay; format: cell-based; conditions: sf-295, 48 h; how it was run: as §1
HCT-15 [10] = experiment: Cytotoxicity against human HCT15 cells after 48 hrs by SRB assay; format: cell-based; conditions: hct-15, 48 h; how it was run: as §1
HL-60(TB) = experiment: Cytotoxicity against human HL-60(TB) cells after 48 hrs by SRB assay; format: cell-based; how it was run: as §1
BT-549 = experiment: Anticancer activity against human BT549 cells assessed as cell growth promotion at 10^-5 M after 48 hrs by SRB assay relative to control; format: functional

## O=c1c2ccccc2nc(-c2ccco2)n1/N=C/c1ccccc1Cl
NCI-H522
  Activity: 10.38%
U-251
  Activity: 37.22%
SK-MEL-2
  Activity: 67.89%
SNB-75
  Activity: 32.38%
K562
  LC50: > 100 µM
DU-145
  GI50: 4.38 µM
  TGI: > 100 µM
[1]
  Activity: 92.65%
HCT-15 [2]
  Activity: 62.36%
MDA-MB-435
  Activity: 90.21%
NCI-H322M
  GI50: 4.11 µM
  TGI: 76.9 µM
[3]
  GI50: 15.2 µM
  TGI: > 100 µM
UO-31
  Activity: 62.12%
LOX IMVI
  GI50: 4.54 µM
  TGI: > 100 µM
UACC-257
  Activity: 82.72%
NCI-H226 [4]
  Activity: 53.52%
A549
  LC50: > 100 µM
CCRF-CEM [5]
  Activity: 83.12%
NCI-H226 [6]
  GI50: 4.12 µM
  TGI: > 100 µM
786-0
  GI50: 3.94 µM
  TGI: 14.9 µM
M14 [7]
  GI50: 10.8 µM
  TGI: > 100 µM
CCRF-CEM [8]
  LC50: > 100 µM
SR
  Activity: 94.12%
HCC 2998
  GI50: 5.68 µM
  TGI: > 100 µM
SNB-19
  Activity: 62.14%
M14 [9]
  Activity: 87.98%
MDA-MB-231
  GI50: 3.13 µM
  TGI: 7.84 µM
OVCAR-4
  Activity: 4.38%
HT-29
  Activity: 52.78%
SN12C
  Activity: 36.81%
IGROV-1
  LC50: > 100 µM
Malme-3M
  LC50: > 100 µM
CAKI-1
  Activity: 62.86%
RXF 393
  Activity: 82.73%
ACHN
  Activity: 23.89%
SF-295
  LC50: > 100 µM
HCT-15 [10]
  LC50: > 100 µM
HL-60(TB)
  LC50: > 100 µM
BT-549
  Activity: 13.63%

## O=C(Nc1ccccc1C(=O)Nc1ccc(/C=C/c2ccc(O)cc2)cc1)c1ccccc1
NCI-H522
  Activity: 69.87%
U-251
  Activity: 103%
SK-MEL-2
  Activity: 99.47%
SNB-75
  Activity: 99.47%
[1]
  Activity: 53.22%
HCT-15 [2]
  Activity: 57.75%
MDA-MB-435
  Activity: 86.41%
UO-31
  Activity: 39.29%
UACC-257
  Activity: 94.49%
NCI-H226 [4]
  Activity: 79.29%
CCRF-CEM [5]
  Activity: 40.37%
SR
  Activity: 94.97%
SNB-19
  Activity: 86.41%
M14 [9]
  Activity: 81.74%
OVCAR-4
  Activity: 82.05%
HT-29
  Activity: 97.64%
SN12C
  Activity: 80.93%
CAKI-1
  Activity: 70.25%
RXF 393
  Activity: 97.37%
ACHN
  Activity: 58.96%
BT-549
  Activity: 65.95%

## O=C(Nc1ccccc1C(=O)Nc1ccc(/C=C/c2ccc(Cl)cc2)cc1)c1ccccc1
NCI-H522
  Activity: 70.95%
U-251
  Activity: 60.68%
SK-MEL-2
  Activity: 90.64%
SNB-75
  Activity: 84.55%
[1]
  Activity: 56.24%
HCT-15 [2]
  Activity: 65.81%
MDA-MB-435
  Activity: 82.15%
UO-31
  Activity: 52.88%
UACC-257
  Activity: 94.73%
NCI-H226 [4]
  Activity: 85.77%
CCRF-CEM [5]
  Activity: 52.41%
SR
  Activity: 81.19%
SNB-19
  Activity: 74.25%
M14 [9]
  Activity: 78.5%
OVCAR-4
  Activity: 85.63%
HT-29
  Activity: 89.94%
SN12C
  Activity: 79.73%
CAKI-1
  Activity: 90.6%
RXF 393
  Activity: 82.15%
ACHN
  Activity: 82.68%
BT-549
  Activity: 76.41%

— ChEMBL document CHEMBL1781959, “Synthesis and in vitro antitumor activity of substituted quinazoline and quinoxaline derivatives: search for anticancer agent” (Eur J Med Chem, 2011)
